Experimental findings from ChEMBL document CHEMBL3227992, “Glycerides as prodrugs. 1. Synthesis and antiinflammatory activity of 1,3-bis(alkanoyl)-2-(O-acetylsalicyloyl)glycerides (aspirin triglycerides)” (J Med Chem, 1979) are described below.

Structures are written as SMILES. Active and inactive are the calls of the source. No cut-off for these calls is given here.

Data set [1] concerns Rattus norvegicus. The data set can be described thus: Antiinflammatory activity in Sprague-Dawley rat assessed as inhibition of carrageenin-induced hind paw swelling at 323 umol/kg, po administered 2 hrs prior to carrageenin challenge measured after 3 hrs by volumetric transducer analysis relative to aspirin. In kind it is functional. The procedure, abridged:
(§1)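 Male Sprague-Dawley rats (170-200 g) were fasted overnight with water ad libitum. Compounds were suspended in 0.5% (w/v) methylcellulose with a drop of Tween 80 and given orally 2 h before a subplantar injection of 0.1 mL of 1.5% carrageenin. Paw volume was read before and 3 h after injection by immersion in a mercury vessel linked to a volumetric transducer and polygraph.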
For orientation: Carrageenan injected into the paw causes an acute inflammation.

Data set [2] relates to Plasma. The data set is described as follows: Prodrug conversion in rat plasma assessed as salicylate level at 594 umol/kg, po measured after 24 hrs. The format is ADME, organism-based. The settings on record: in vivo. The procedure, abridged:
(§2)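 Rats were dosed orally, with the glyceride given as an emulsion. Plasma salicylate was followed from 15 min to 24 h after dosing and reported as mean levels. Absorption was estimated by comparing mean areas under the plasma salicylate curves with those after aspirin.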

The test system of data set [3] is Plasma. The data set is described as follows: Prodrug conversion in rat plasma assessed as salicylate level at 594 umol/kg, po measured after 15 mins. In kind it is ADME, organism-based. The settings on record: in vivo, 0.25 h. In outline: as §2
Data set [4] deals with Rattus norvegicus. The data set can be described thus: Ulcerogenicity in Sprague-Dawley rat assessed as gastric lesions at 444 umol/kg, po. In kind it is toxicity, organism-based, Stomach. Particulars: in vivo. The procedure, abridged:
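Rats were fasted overnight and dosed orally with compound in 0.5% methylcellulose plus Tween 80. Stomachs were examined for gastric lesions by the Brodie and Hansen method. Lesion incidence counted animals with a lesion of 1 mm or longer, expressed relative to plain aspirin.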

Data set [5] has as its system Rattus norvegicus. The data set can be described thus: Antiinflammatory activity in Sprague-Dawley rat assessed as inhibition of carrageenin-induced hind paw swelling at 394 umol/kg, po administered 2 hrs prior to carrageenin challenge measured after 3 hrs by volumetric transducer analysis relative to aspirin. The format is functional. The procedure, abridged:
as §1

In data set [6] the test system is Rattus norvegicus. The data set can be described thus: Antiinflammatory activity in Sprague-Dawley rat assessed as inhibition of carrageenin-induced hind paw swelling at 444 umol/kg, po administered 2 hrs prior to carrageenin challenge measured after 3 hrs by volumetric transducer analysis relative to aspirin. The format is functional. The procedure, abridged:
as §1

Data set [7] concerns Rattus norvegicus. The data set can be described thus: Antiinflammatory activity in Sprague-Dawley rat assessed as inhibition of carrageenin-induced hind paw swelling at 273 umol/kg, po administered 2 hrs prior to carrageenin challenge measured after 3 hrs by volumetric transducer analysis relative to aspirin. In kind it is functional. In outline: as §1
Data set [8] in a line: Drug absorption in rat at 1192 umol/kg, po administered as emulsified solution. The format is ADME, organism-based. Particulars: in vivo, read-out: Drug absorption. The procedure, abridged: as §2
Data set [9] relates to Rattus norvegicus. The data set can be described thus: Antipyretic activity against yeast-induced fever in rat assessed as prolonged duration of action at 1068 umol/kg, po relative to aspirin. The format is functional, organism-based.
In data set [10] the test system is Rattus norvegicus. The data set can be described thus: Antipyretic activity against yeast-induced fever in rat assessed as delay in onset of activity at 1068 umol/kg, po relative to aspirin. In kind it is functional, organism-based.
The test system of data set [11] is Plasma. The data set is described as follows: Prodrug conversion in rat plasma assessed as salicylate level at 1192 umol/kg, po administered as emulsified solution measured after 1 to 6 hrs. The settings on record: in vivo. The format is ADME, organism-based. In outline:
as §2

The subject of data set [12] is Plasma. The data set is described as follows: Prodrug conversion in rat plasma assessed as salicylate level at 1192 umol/kg, po administered as emulsified solution measured after 24 hrs. In kind it is ADME, organism-based. The settings on record: in vivo. In outline:
as §2

As a reminder, the inhibition in vivo is the relative decrease from the control value, in per cent. For `CCCCCCCCCCCC(=O)OCC(COC(=O)CCCCCCCCCCC)OC(=O)c1ccccc1OC(C)=O`, in the data set on Rattus norvegicus [1], the inhibition in vivo at 323 µmol/kg amounted to 44%.

Regarding `CC(=O)Oc1ccccc1C(=O)O` [ASPIRIN], the Drug metabolism in the data set with Plasma [2] was determined as 24 µg/mL; with Plasma [3] it was 196 µg/mL. Further, in the data set on Rattus norvegicus [4], the Activity result is “Toxic”.

Turning to `CCCCCCCC(=O)OCC(COC(=O)CCCCCCC)OC(=O)c1ccccc1OC(C)=O`, in the data set on Rattus norvegicus [5], the inhibition in vivo at 394 µmol/kg was found to be 60%.

As to `CC(=O)OCC(COC(C)=O)OC(=O)c1ccccc1OC(C)=O`, in the data set with Rattus norvegicus [4], the Activity entry was “Toxic”. The inhibition in vivo at 444 µmol/kg in the data set on Rattus norvegicus [6] amounted to 48%.

As for `CCCC(=O)OCC(COC(=O)CCC)OC(=O)c1ccccc1OC(C)=O`, in the data set with Rattus norvegicus [4], the Activity result was “Non-toxic”. The inhibition in vivo at 444 µmol/kg in the data set on Rattus norvegicus [6] amounted to 92%.

In the case of `CCCCCCCCCCCCCCCC(=O)OCC(COC(=O)CCCCCCCCCCCCCCC)OC(=O)c1ccccc1OC(C)=O`, the inhibition in vivo at 273 µmol/kg with Rattus norvegicus [7] came to 12%.

Regarding `CCCCCCCCCC(=O)OCC(COC(=O)CCCCCCCCC)OC(=O)c1ccccc1OC(C)=O`, the Fa in [8] was found to be 100%. Further, the Activity result in the data set with Rattus norvegicus [4] was “Non-toxic”. For the same molecule, the result in the data set with Rattus norvegicus [9] and in the data set on Rattus norvegicus [10] was Active. For the same molecule, the inhibition in vivo at 444 µmol/kg in the data set on Rattus norvegicus [6] is 80%. Moreover, the Drug metabolism with Plasma [11] turned out to be 219 µg/mL; with Plasma [12], 61 µg/mL.
